Series [1] in a line: Concentration required to reduce HV2 196 virus induced cytogenicity in primary rabbit kidney (PRK). It is filed as functional. The settings on record: Oryctolagus cuniculus; read-out: ID50 (the source's name).
Series [2] in a line: Concentration required to reduce HSV-1 F virus induced cytogenicity in primary rabbit kidney (PRK). Conditions: Oryctolagus cuniculus; read-out: ID50 (the source's name). It is filed as functional.
The nature of series [3]: Concentration required to reduce vaccinia virus induced cytogenicity in primary rabbit kidney (PRK). It is filed as functional. Conditions: Oryctolagus cuniculus; read-out: ID50 (the source's name).
Series [4] in a line: Concentration required to reduce [Me-H]dThd incorporation into DNA in primary rabbit kidney (PRK). Conditions: Oryctolagus cuniculus, read-out: ID50 (the source's name). It is filed as functional. In outline: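 [methyl-3H]dThd incorporation into DNA of primary rabbit kidney cell cultures was measured with test compound present. ID50 is the concentration reducing dThd incorporation into DNA by 50%.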

Series [5] in a line: Concentration required to reduce HSV-2 Lyons virus induced cytogenicity in primary rabbit kidney (PRK). It is filed as functional. Conditions: Oryctolagus cuniculus; read-out: ID50 (the source's name).
Series [6] can be described thus: Minimum Cytotoxic concentration in primary rabbit kidney (PRK). It is filed as tissue-based, Oryctolagus cuniculus. The settings on record: primary rabbit kidney (PRK) cells. A digest of the protocol:
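Primary rabbit kidney cell cultures, the same cells used for the virus cytopathogenicity assays, were exposed to the compound. Cytotoxicity was read as the lowest concentration causing a microscopically visible change in cell morphology.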

Series [7] in a line: Concentration required to reduce HSV-1 McIntyre virus induced cytogenicity in primary rabbit kidney (PRK). It is filed as functional. Conditions: Oryctolagus cuniculus, read-out: ID50 (the source's name).
Series [8] in a line: Concentration required to reduce HSV-1 KOS virus induced cytogenicity in primary rabbit kidney (PRK). It is filed as functional. Conditions: Oryctolagus cuniculus; read-out: ID50 (the source's name).
The nature of series [9]: Ratio of ID50 for [Me-H]dThd to ID50 for [1,2-H]dUrd. It is filed as functional. In outline: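 The ratio is the ID50 for [Me-3H]dThd incorporation divided by the ID50 for [1',2'-3H]dUrd incorporation into PRK cell DNA. Each ID50 is the concentration giving 50% reduction of incorporation. The ratio is treated as a parameter for selective in vivo thymidylate synthetase inhibition.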

The nature of series [10]: Concentration required to reduce virus HSV-2G induced cytogenicity in primary rabbit kidney (PRK). It is filed as functional. The settings on record: Oryctolagus cuniculus; read-out: ID50 (the source's name).
Series [11] can be described thus: Concentration required to reduce [1,2-H]dUrd incorporation into DNA in n primary rabbit kidney (PRK). It is filed as functional. The settings on record: Oryctolagus cuniculus; read-out: ID50 (the source's name). In outline: (§1)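 PRK cell cultures (10^5 cells per well) were pulsed with 2'-deoxy[1',2'-3H]uridine (42 Ci/mmol) at 0.25 μCi, or 6 pmol, per well. Compound concentration cutting label incorporation into cellular DNA by 50% was taken as ID50.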

Series [12] can be described thus: Concentration required to reduce [1,2-H]dUrd incorporation into DNA in primary rabbit kidney (PRK). It is filed as functional. The settings on record: Oryctolagus cuniculus; read-out: ID50 (the source's name). In outline:
as §1

Series [13] can be described thus: Concentration required to reduce HV2 196 virus induced cytogenicity in primary rabbit kidney (PRK); Range is 1-4. It is filed as functional. Conditions: Oryctolagus cuniculus; read-out: ID50 (the source's name).
A short description of series [14]: Concentration required to reduce HSV-1 F virus induced cytogenicity in primary rabbit kidney (PRK); Range is 1-2. It is filed as functional. The settings on record: Oryctolagus cuniculus; read-out: ID50 (the source's name).
Series [15] is described as follows: Concentration required to reduce HSV-1 KOS virus induced cytogenicity in primary rabbit kidney (PRK); Range is 1-2. It is filed as functional. The settings on record: Oryctolagus cuniculus; read-out: ID50 (the source's name).
Series [16] in a line: Concentration required to reduce virus HSV-2G induced cytogenicity in primary rabbit kidney (PRK); Range is 1-2. The settings on record: Oryctolagus cuniculus; read-out: ID50 (the source's name). It is filed as functional.
Series [17] is described as follows: Concentration required to reduce vaccinia virus induced cytogenicity in primary rabbit kidney (PRK); Range is 0.1-0.2. It is filed as functional. The settings on record: Oryctolagus cuniculus; read-out: ID50 (the source's name).
The nature of series [18]: Concentration required to reduce HSV-2 Lyons virus induced cytogenicity in primary rabbit kidney (PRK); Range is 2-4. It is filed as functional. Conditions: Oryctolagus cuniculus; read-out: ID50 (the source's name).

In brackets after ≈: the same amount, converted by molar mass. A value given as a limit tells only on which side of the number the result lay.

With `O=c1[nH]c(=O)n([C@H]2C[C@H](O)[C@@H](CO)O2)cc1C1SCCS1`, the IC50 is 300 µg/mL (≈ 903 µM) in series [1]; 150 µg/mL (≈ 451 µM) in series [2]; 200 µg/mL (≈ 602 µM) in [3]; 100 µg/mL (≈ 301 µM) in series [4]; over 400 µg/mL in [5]; 300 µg/mL (≈ 903 µM) in series [7]. Also, the figures for the IC50 in [8], in series [10] and in [11] were 300 µg/mL (≈ 903 µM), 200 µg/mL (≈ 602 µM) and 100 µg/mL (≈ 301 µM), respectively. The molecule also had an MCC in [6] of over 400 µg/mL. Also, the Ratio in [9] worked out at 1.

With `O=Cc1cn([C@H]2C[C@H](O)[C@@H](CO)O2)c(=O)[nH]c1=O`, the IC50 in [12] turned out to be 0.2 µg/mL (≈ 0.781 µM); in series [13] it was 1 µg/mL (≈ 3.9 µM); in [4], 75 µg/mL (≈ 293 µM); in series [7], 0.7 µg/mL (≈ 2.73 µM); in series [14], 1 µg/mL (≈ 3.9 µM); in [15] it was 1 µg/mL (≈ 3.9 µM). Moreover, the IC50 in series [16] amounted to 1 µg/mL (≈ 3.9 µM); in [17], 0.1 µg/mL (≈ 0.39 µM); in [18] it was 2 µg/mL (≈ 7.81 µM). Besides, the MCC in series [6] turned out to be 4 µg/mL. Also, the Ratio in series [9] is 375.

In the case of `O=c1[nH]c(=O)n([C@H]2C[C@H](O)[C@@H](CO)O2)cc1/C=N/O`, the IC50 in series [1] came to 20 µg/mL (≈ 73.7 µM); in series [2], 1 µg/mL (≈ 3.69 µM); in series [12] it was 7.5 µg/mL (≈ 27.7 µM); in series [3], 10 µg/mL (≈ 36.9 µM); in [4] it was 300 µg/mL (≈ 1110 µM); in series [5] it was 20 µg/mL (≈ 73.7 µM). In addition, the IC50 in series [7] worked out at 0.7 µg/mL (≈ 2.58 µM); in series [8], 0.7 µg/mL (≈ 2.58 µM); in series [10] it was 7 µg/mL (≈ 25.8 µM). Also, the MCC in [6] is 100 µg/mL. Moreover, in series [9], the Ratio is 40.
